# Screens as filed in PubChem.
# TbMetRS inhib: T. brucei MetRS inhibitors, primary screen, biochemical, luminescence; purified T. brucei MetRS, ATP depletion, Kinase-Glo luminescence; 0.4% of 360,000 active; AID 624268, 2012; inhibition, % at 11.9 µM; methionyl-tRNA synthetase (Trypanosoma brucei brucei);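 active means inhibition above a per-plate cutoff of the control wells' mean inhibition plus 3 SD, cut at about 5.5% in these data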
#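 Material: parasite MetRS enzyme / Replication: singlicate, one well per compound / Signal: luminescence of leftover ATP / Schedule: 2 h aminoacylation at 25 °C after 15 min preincubation / Medium: HEPES-MgCl2-KCl buffer plus DTT, spermine, BSA, pyrophosphatase / Doses: 11.9 µM single point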
# CHOP inhibitor: inhibitors of CHOP promoter induction, primary screen, cell-based, unfolded protein response, luciferase reporter. CHO-K1 CHOP-promoter luciferase, tunicamycin-induced, 15-18 h. inhibition, % at 10 µM. AID 2732, 2010. 3.8% of 220,000 active;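 active means compounds that reduced the stress-induced luciferase reporter signal by more than about 70% of percent inhibition, limit read from the data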
# GRIN3A LBD mod: binders of NR3A ligand-binding domain, primary screen, biophysical, differential scanning fluorimetry, uHTS | Glutamate receptor ionotropic, NMDA 3A (GRIN3A) ligand-binding domain | NR3A LBD differential scanning fluorimetry, Tm shift; 0% = protein alone, 100% = glycine-bound protein | Tm shift relative to glycine control, % at 25 µM | 2.5% of 340,000 active;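 active means melting temperature shift of at least 10% of the positive control shift, at one fixed dose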
# WT yeast gro inh: growth inhibition of WT strain, primary screen, mitochondrial fusion inhibitor project, WT and mutant strains, chemical genetic | mitochondrial fusion phenotypic screen | inhibition, % at 10 µM | 2.1% of 190,000 active | AID 1362, 2008; in the data active means inhibition above about 58%; tested in S. cerevisiae
# EBV gp42 inh: Epstein-Barr virus gp42 inhibitors, primary screen, biochemical, uHTS, fluorescence polarization | Fluorescence polarization binding assay, mP read-out | inhibition, % (tested at 21.74 µM) | 0.42% of 220,000 active; in the data active means inhibition above about 50%
# Target sequence (Q1HVG2 whole entry, looked up): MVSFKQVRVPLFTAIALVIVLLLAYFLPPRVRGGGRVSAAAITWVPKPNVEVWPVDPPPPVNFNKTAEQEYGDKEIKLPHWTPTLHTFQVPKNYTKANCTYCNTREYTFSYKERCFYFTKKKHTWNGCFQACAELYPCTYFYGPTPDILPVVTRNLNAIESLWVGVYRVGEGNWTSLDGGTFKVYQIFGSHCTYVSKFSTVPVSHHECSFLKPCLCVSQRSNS
# MPTP inh: mitochondrial permeability transition pore inhibitors, primary screen, biochemical, isolated mouse mitochondria, absorbance; Ca2+ swelling absorbance, 30 min; inhibition, % at 10 µM; 1.4% of 360,000 active; AID 602449, 2012;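 active means inhibition of 50% or more, scaled per plate between neutral and stimulator controls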
# Rh123 counter: fluorescence retest of MPTP screen hits in isolated mitochondria, single concentration. shares compounds with MPTP inh. membrane potential, Rhodamine 123 fluorescence. inhibition, % at 10 µM. 78% of 5,000 active. AID 624504, 2012; in the data active means inhibition above about 22%
# MPTP abs DR: mitochondrial permeability transition pore inhibitors, dose response, biochemical, absorbance, uHTS hits; shares compounds with MPTP inh; 58% of 780 active; isolated mitochondria swelling; IC50, µM; AID 651561, 2012; in the data active means IC50 below about 20 µM
# MPTP cs DR: fluorescent counter-screen in isolated mitochondria, dose response, counter-screen for MPTP inhibitor project, biochemical, fluorescence, uHTS hits | shares compounds with MPTP inh | isolated mitochondria counterscreen, fluorescence read-out | IC50, µM | 49% of 780 active; in the data active means IC50 below about 80 µM
# Numbers stand for hits; n = inactive; x = no result shown; + = active, no number. Hits are enriched below; roughly 6.4% of the tested compounds scored in any of these assays.
SMILES,TbMetRS inhib,CHOP inhibitor,GRIN3A LBD mod,WT yeast gro inh,EBV gp42 inh,MPTP inh,Rh123 counter,others
CCOC(=O)c1sc(NC(=O)c2cc(-c3ccccc3)nc3ccccc23)c(C#N)c1C,n,n,24,n,n,107,78,
CCCCn1c(-c2csc3ccccc23)n[nH]c1=S,n,n,n,n,n,n,x,
O=c1c2[nH]c3ccc(F)cc3c2ncn1CC1CCCO1 (stereo not drawn),n,n,n,x,n,n,x,
COCCCNC(=O)c1c(N)n(/N=C/c2cccnc2)c2nc3ccccc3nc12,n,n,n,n,n,+,n,
c1ccc(CC2CCN(C3=Nc4cccc5cccc3c45)CC2)cc1,n,88,n,n,n,51,29,
O=S(=O)(c1ccc(NC(=S)NN=Cc2ccccc2O)cc1)N1CCCCC1,n,x,n,x,x,99,81,
Fc1ccc2nc(Nc3nc4c(F)cc(F)cc4s3)sc2c1,n,n,34.3,n,n,97.0,71.2,
Cn1cnc(S(=O)(=O)Nc2ccc(C(F)(F)F)cc2)c1,n,n,n,n,n,n,x,
Cc1nn(C)c(C)c1NC(=O)Nc1cccc(C(F)(F)F)c1,n,n,n,n,n,72,54,
Cc1cc(C(=O)NC2CCCc3c2cnn3-c2ccc(C)c(C)c2)n(C)n1 (stereo not drawn),n,x,n,x,x,93,87,
Cc1ccc(OCC(=O)Nc2ccccc2C(=O)N2CCCC2)cc1,n,x,n,x,x,n,x,
O=C(COC(=O)Cc1n[nH]c(=O)c2ccccc12)Nc1ccc(Cl)cc1F,n,n,n,n,n,n,x,
CC(C)n1c(-c2ccc(C(C)(C)C)cc2)n[nH]c1=S,n,n,n,n,n,68,67,
CCOC(=O)c1cc(C#N)c(N2CCN(C(=O)c3ccccc3)CC2)nc1C(F)(F)F,n,n,n,x,n,n,x,
CCOc1ccc(-c2cc(CCCC(=O)NCCC(C)C)no2)cc1,n,n,n,n,n,n,x,
CCCCCCSc1nsc(NC(=O)CC(C)C)n1,n,n,n,n,n,77.8,91.6,
COc1ccc(CNCC(O)(c2ccc(F)cc2)c2ccc(F)cc2)cc1,n,n,n,n,n,73,n,MPTP abs DR=6.6;MPTP cs DR=20
CCCc1c(NC(=O)Nc2ccc(Cl)cc2Cl)cnn1-c1ccccc1,n,n,n,x,n,83,76,
CCCCC(CC)Cn1c(O)c(/C=C2\C=NN=C2c2ccccc2)sc1=S (stereo not drawn),n,n,21,n,n,55,n,MPTP abs DR=16;MPTP cs DR=n
O=C(Nc1ccc([N+](=O)[O-])cc1)N1CCCCCC1,n,x,n,x,x,62,96,
COc1cc(C=O)ccc1OCCSc1ccc(Cl)cc1,n,n,n,n,n,n,x,
O=C(Nc1ccc([N+](=O)[O-])cc1)N1CCCCC1,n,n,n,n,n,94,93,
COc1ccc(NC(=O)c2cccc(NC(=O)c3ccccc3)c2)cc1,n,x,n,x,x,n,x,
O=C(CSc1ncnc2ccccc12)c1ccc2c(c1)OCCO2,n,n,n,n,n,58,65,
COCC(=O)OCC(=O)N1N=C(c2ccc(Cl)cc2)CC1c1ccco1 (stereo not drawn),n,n,n,n,n,n,x,
COc1cc(CNCCNC(=O)c2nonc2N)ccc1OCc1ccc(Cl)cc1,n,n,n,n,n,83.3,28.2,
O=C(Nc1nc(-c2cccs2)c(C(=O)C(F)(F)F)s1)c1ccccc1,n,n,n,60,n,88,98,
CCn1c(CNC(=O)COc2ccc(C(C)C)cc2)nnc1SCC(=O)Nc1ccccc1F,n,n,n,n,n,n,x,
